Published values gathered from unrelated publications.
Protocols differ between the studies behind these lines.
Cell line: PC-3
Read-out: cell growth or viability

COc1cccc2c1C(=O)c1c(O)c3c(c(O)c1C2=O)C[C@@](O)(C(=O)CO)C[C@@H]3O[C@H]1C[C@H](N)[C@H](O)[C@H](C)O1
IC50 (MTT; 48 h): 0.629 µg/mL

CC(C)C[C@H](NC(=O)[C@H](Cc1ccccc1)NC(=O)c1cnccn1)B(O)O
IC50 (ATP luminescence): 12 nM

CCOC(=O)c1[nH]cc2c1NC1=C(C(=O)CCC1)[C@H]2c1cccc(Oc2nc3ccccc3[nH]2)c1
IC50 (ATP luminescence; 72 h): > 10000 nM

O=C(N/N=C/c1cccn1CCN1CCOCC1)Nc1cc2c(Nc3ccc(F)c(Cl)c3)ncnc2cc1O[C@H]1CCOC1
IC50 (MTT; 72 h): 4270 nM

COCCCOc1ccnc(COc2ccc(NC(=O)Nc3ccc(F)cc3)cc2)c1C
IC50 (MTT; 72 h): > 100000 nM

C[C@H]1O[C@@H](n2cc(F)c(=O)[nH]c2=O)[C@H](O)[C@@H]1O
IC50 (CCK-8; 48 h): > 50000 nM

CCN(CC)CCn1cccc1/C=N/NC(=O)Nc1cc2c(Nc3ccc(F)c(Cl)c3)ncnc2cc1OC
IC50 (MTT; 72 h): 1050 nM

Cc1c(OCC(F)(F)F)ccnc1COc1ccc(NC(=O)Nc2cc(F)cc(F)c2)cc1
IC50 (MTT; 72 h): > 100000 nM

Cc1cc(C)cc(COc2cc3c(cc2OCc2cc(C)cc(C)c2)[C@H]2C[C@](O)(Cc4cn(CCc5ccccc5)nn4)C[C@H](C)N2CC3)c1
IC50 (MTT): 318 nM

COc1c(C)cnc(COc2ccc(NC(=O)Nc3ccc(Cl)c(C(F)(F)F)c3)cc2)c1C
IC50 (MTT; 72 h): > 100000 nM

COc1cc2ncnc(Nc3ccc(F)c(Cl)c3)c2cc1NC(=O)N/N=C/CN1CCN(C)CC1
IC50 (MTT; 72 h): 5030 nM

Cc1cc(C)cc(COc2cc3c(cc2OCc2cc(C)cc(C)c2)[C@@H]2C[C@@](O)(Cc4cn(Cc5ccc(S(C)(=O)=O)cc5)nn4)C[C@@H](C)N2CC3)c1
IC50 (MTT): 230 nM

COc1cc2ncnc(Nc3ccc(F)c(Cl)c3)c2cc1NC(=O)N/N=C/c1cccn1CCCN1CCN(C)CC1
IC50 (MTT; 72 h): 660 nM

COc1ccc(NC(=O)Nc2ccc(OCc3ncc(C)c(OC)c3C)cc2)cc1
IC50 (MTT; 72 h): > 100000 nM

C/C=C/C(=O)Nc1ccc(Cn2cc(C[C@@]3(O)C[C@@H]4c5cc(OCc6cc(C)cc(C)c6)c(OCc6cc(C)cc(C)c6)cc5CCN4[C@@H](C)C3)nn2)cc1
IC50 (MTT): 364 nM

COc1c(C)cnc(COc2ccc(NC(=O)Nc3cccc(C(F)(F)F)c3)cc2)c1C
IC50 (MTT; 72 h): > 100000 nM

COc1cc2ncnc(Nc3ccc(F)c(Cl)c3)c2cc1NC(=O)N/N=C/c1cccn1CCN1CCOCC1
IC50 (MTT; 72 h): 820 nM

NCc1cc2c(-c3ccccc3)n[nH]c2c(Nc2ccccc2)n1
IC50 (MTS; 48 h): 1600 nM

O=C(N/N=C/c1cccn1CCCN1CCCC1)Nc1cc2c(Nc3ccc(F)c(Cl)c3)ncnc2cc1O[C@H]1CCOC1
IC50 (MTT; 72 h): 1820 nM

Cc1cc(C)cc(COc2cc3c(cc2OCc2cc(C)cc(C)c2)[C@H]2C[C@](O)(Cc4cn(Cc5ccc(NC(=O)/C=C/CN(C)C)cc5)nn4)C[C@H](C)N2CC3)c1
IC50 (MTT): 345 nM

Cc1ccc(C(=O)O)c(NC(=O)c2ccc(N)cc2)c1
IC50 (MTT): > 120000 nM

COc1ccnc(COc2ccc(NC(=O)Nc3cc(F)cc(F)c3)cc2)c1OC
IC50 (MTT; 72 h): > 100000 nM

CC(C)c1cc(-c2n[nH]c(=O)n2-c2ccc3c(ccn3C)c2)c(O)cc1O
IC50 (imaging; 24 h): 138 nM

CCN(CC)C/C=N/NC(=O)Nc1cc2c(Nc3ccc(F)c(Cl)c3)ncnc2cc1O[C@H]1CCOC1
IC50 (MTT; 72 h): 580 nM

CC(C)c1n[nH]c2c(Nc3ccccc3)nc(CNCc3ccccc3)cc12
IC50 (MTS; 48 h): 5800 nM

O=C(/C=C/c1ccc2ncn(Cc3ccccc3)c(=O)c2c1)NO
IC50 (SRB; 48 h): 1540 nM

COC1=CC(=O)N(C(=O)[C@@H](CCC(Cl)(Cl)Cl)NC(=O)C(C)(C)C)[C@@H]1CCC(Cl)Cl
IC50 (resazurin; 72 h): 28000 nM

C[C@H]1[C@@H](O)O[C@@H]2O[C@@]3(C)CC[C@H]4[C@H](C)CC[C@@H]1[C@@]24OO3
IC50 (CCK-8; 48 h): > 50000 nM

COc1ccc2c(c1OC)C(=O)O[C@@H]2[C@H]1c2c(c(Br)c3c(c2OC)OCO3)CCN1C
IC50 (MTT; 48 h): 182000 nM

Cc1cc(C)cc(COc2cc3c(cc2OCc2cc(C)cc(C)c2)[C@H]2C[C@](O)(Cc4cn(CC56CC7CC(CC(C7)C5)C6)nn4)C[C@H](C)N2CC3)c1
IC50 (MTT): 143 nM

CNC(=O)c1cc(Oc2ccc(NC(=O)Nc3ccc(Cl)c(C(F)(F)F)c3)cc2)ccn1
IC50 (MTT; 72 h): 3600 nM

c1ccc(CNCc2cc3c(-c4ccccc4)n[nH]c3c(Nc3ccccc3)n2)cc1
IC50 (MTS; 48 h): 3900 nM

COc1c(C)cnc(COc2ccc(NC(=O)Nc3ccc(Cl)cc3)cc2)c1C
IC50 (MTT; 72 h): 47900 nM

COc1ccc(/C=C/c2cc(C)no2)cc1
IC50 (MTT; 72 h): > 100000 nM

COc1ccc(Cn2cc(C[C@@]3(O)C[C@@H]4c5cc(OCc6cc(C)cc(C)c6)c(OCc6cc(C)cc(C)c6)cc5CCN4[C@@H](C)C3)nn2)cc1
IC50 (MTT): 866 nM

O=C(/C=C/c1ccc(CN(CCO)CCc2c[nH]c3ccccc23)cc1)NO
IC50 (resazurin; 72 h): 71 nM

Cc1ccc(Cn2cc(C[C@@]3(O)C[C@@H]4c5cc(OCc6cc(C)cc(C)c6)c(OCc6cc(C)cc(C)c6)cc5CCN4[C@@H](C)C3)nn2)cc1
IC50 (MTT): 375 nM

O=C(/C=C/c1ccc2ncn(Cc3ccccc3F)c(=O)c2c1)NO
IC50 (SRB; 48 h): 639 nM

C=CC(=O)Nc1ccc(Cn2cc(C[C@@]3(O)C[C@@H]4c5cc(OCc6cc(C)cc(C)c6)c(OCc6cc(C)cc(C)c6)cc5CCN4[C@@H](C)C3)nn2)cc1
IC50 (MTT): 161 nM

CN(C)CCn1cccc1/C=N/NC(=O)Nc1cc2c(Nc3ccc(F)c(Cl)c3)ncnc2cc1O[C@H]1CCOC1
IC50 (MTT; 72 h): 3840 nM
